From ChEMBL document CHEMBL1151472, “In vitro interactions between tacrolimus and azoles against Candida albicans determined by different methods” (2008)
In brackets after ≈: the same amount, converted by molar mass.

Key:
Assay type in all cases: functional
Candida albicans [1] = experiment: Antimicrobial activity against azole-resistant Candida albicans isolate CA10 assessed as growth at 64 ug/ml co-treated with 0.125 ug/ml calcineurin signaling inhibitor tacrolimus after 48 hrs by microdilution checkboard technique relative to control; set-up: scale not given: the % may be the effect or the level left
How it was run: (§1)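 CA10 in RPMI 1640 with 2% dextrose and 0.165 M MOPS, pH 7.0. Checkerboard used twofold dilutions, with azole alone in row H and the drug-free growth control in well H1. Final inoculum was 2.5 × 10^3 CFU/ml, incubated 35°C for 48 h, with OD read at 492 nm. Growth % = background-subtracted well OD / drug-free well OD. Run in triplicate on different days.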

Candida albicans [2] = experiment: Antimicrobial activity against azole-resistant Candida albicans isolate CA10 assessed as growth at 0.5 ug/ml cotreated with 0.004 ug/ml calcineurin signaling inhibitor tacrolimus after 48 hrs by microdilution checkerboard technique relative to control; set-up: scale not given: the % may be the effect or the level left
How it was run: (§2)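 Checkerboard microdilution in MOPS-buffered RPMI 1640 (pH 7.0, 2% dextrose). Final ranges: azole 0.125–128 μg/ml (FLC) or 0.008–8 μg/ml (ITR, VRC), tacrolimus 0.002–0.125 μg/ml; solvent 1% in single-drug wells. Inoculum 2.5 × 10^3 CFU/ml, 35°C, 48 h. Growth % = background-subtracted OD492 of each well / drug-free well. Triplicate on different days.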

Candida albicans [3] = experiment: Antimicrobial activity against azole-resistant Candida albicans isolate CA10 assessed as growth at 1 ug/ml after 48 hrs by microdilution checkerboard technique relative to control; how it was run: as §2
Candida albicans [4] = experiment: Antimicrobial activity against azole-resistant Candida albicans isolate CA10 assessed as growth at 0.5 ug/ml after 48 hrs by microdilution checkerboard technique relative to control; how it was run: as §2
Candida albicans [5] = experiment: Antimicrobial activity against azole-resistant Candida albicans isolate CA10 assessed as growth at 8 ug/ml cotreated with 0.002 ug/ml calcineurin signaling inhibitor Tacrolimus after 48 hrs by microdilution checkboard technique relative to control; set-up: scale not given: the % may be the effect or the level left; how it was run: as §1
Candida albicans [6] = experiment: Antimicrobial activity against azole-resistant Candida albicans isolate CA10 assessed as growth at 32 ug/ml cotreated with 0.016 ug/ml calcineurin signaling inhibitor Tacrolimus after 48 hrs by microdilution checkboard technique relative to control; set-up: scale not given: the % may be the effect or the level left; how it was run: as §1
Candida albicans [7] = experiment: Antimicrobial activity against azole-resistant Candida albicans isolate CA10 assessed as growth at 1 ug/ml cotreated with 0.016 ug/ml calcineurin signaling inhibitor tacrolimus after 48 hrs by microdilution checkerboard technique relative to control; set-up: scale not given: the % may be the effect or the level left; how it was run: as §2
Candida albicans [8] = experiment: Antimicrobial activity against azole-susceptible Candida albicans isolate CA14 co-treated with calcineurin signaling inhibitor tacrolimus after 48 hrs by microdilution checkerboard technique; details: isolate CA14, 48 h
How it was run: (§3)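 Checkerboard microdilution in MOPS-buffered RPMI 1640 (pH 7.0, 2% dextrose) with 2.5 × 10^3 CFU/ml for 48 h at 35°C. Final FK506 was 0.002–0.125 μg/ml. Azole finals were FLC 0.125–128 μg/ml, and ITR and VRC 0.008–8 μg/ml. MIC80 is an 80% OD492 decrease vs drug-free control. Interaction was scored by FICI (synergy ≤0.5, antagonism >4) and by ΔE from triplicates.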

Candida albicans [9] = experiment: Antimicrobial activity against azole-resistant Candida albicans isolate CA10 assessed as growth at 16 ug/ml cotreated with 0.125 ug/ml calcineurin signaling inhibitor tacrolimus after 48 hrs by microdilution checkerboard technique relative to control; set-up: scale not given: the % may be the effect or the level left; how it was run: as §2
Candida albicans [10] = experiment: Antimicrobial activity against azole-resistant Candida albicans isolate CA10 assessed as growth at 64 ug/ml cotreated with 0.063 ug/ml calcineurin signaling inhibitor Tacrolimus after 48 hrs by microdilution checkboard technique relative to control; set-up: scale not given: the % may be the effect or the level left; how it was run: as §1
Candida albicans [11] = experiment: Antimicrobial activity against azole-susceptible Candida albicans isolate CA14 assessed as lof reduction in colony count at 10 ug/ml cotreated with calcineurin signaling inhibitor Tacrolimus after 48 hrs by XTT assay
How it was run: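 Same time-kill setup (10^5 CFU/ml start, azole ± 0.016 μg/ml FK506, 35°C). At each time point, aliquots were mixed 1:1 with XTT (0.5 g/liter in Ringer's lactate) plus 10 μM menadione final. Incubation was in the dark for up to 2 h at 35°C, then formazan was read at 492 nm. OD was converted to CFU via a standard curve (Y = 4.2610x + 4.2087). Triplicate.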

Candida albicans [12] = experiment: Antimicrobial activity against azole-resistant Candida albicans isolate CA10 assessed as growth at 4 ug/ml cotreated with 0.004 ug/ml calcineurin signaling inhibitor tacrolimus after 48 hrs by microdilution checkerboard technique relative to control; set-up: scale not given: the % may be the effect or the level left; how it was run: as §1
Candida albicans [13] = experiment: Antimicrobial activity against azole-resistant Candida albicans isolate CA10 assessed as growth at 1 ug/ml cotreated with 0.004 ug/ml calcineurin signaling inhibitor Tacrolimus after 48 hrs by microdilution checkboard technique relative to control; set-up: scale not given: the % may be the effect or the level left; how it was run: as §2
Candida albicans [14] = experiment: Antimicrobial activity against azole-susceptible Candida albicans isolate CA5 co-treated with calcineurin signaling inhibitor tacrolimus after 48 hrs by microdilution checkerboard technique; details: isolate CA5, 48 h; how it was run: as §3
Candida albicans [15] = experiment: Antimicrobial activity against azole-resistant Candida albicans isolate CA15 after 48 hrs by broth microdilution method; details: isolate CA15, 48 h
How it was run: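 CLSI M27-A2 broth microdilution was run in RPMI 1640 (pH 7.0, 2% dextrose, 0.165 M MOPS). Inoculum was 2.5 × 10^3 CFU/ml, incubated 35°C for 48 h without shaking. Plates were read visually (0–5 scale) and at OD 492 nm. MIC80 = lowest concentration giving an 80% absorbance decrease vs drug-free control. Triplicate.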

Candida albicans [16] = experiment: Antimicrobial activity against azole-resistant Candida albicans isolate CA10 assessed as growth at 0.002 ug/ml after 48 hrs by microdilution checkerboard technique relative to control; how it was run: as §2
Candida albicans [17] = experiment: Antimicrobial activity against azole-resistant Candida albicans isolate CA10 assessed as growth at 64 ug/ml co-treated with 0.031 ug/ml calcineurin signaling inhibitor tacrolimus after 48 hrs by microdilution checkboard technique relative to control; set-up: scale not given: the % may be the effect or the level left
How it was run: (§4)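 Checkerboard microdilution in RPMI 1640 (pH 7.0, 2% dextrose, 0.165 M MOPS). Azole dilutions run along columns and FK506 along rows, at 4× final concentration. Final inoculum 2.5 × 10^3 CFU/ml from Sabouraud-subcultured cells. Incubated 35°C for 48 h; OD read at 492 nm. Background from microorganism-free plates subtracted. Growth % = well OD / drug-free well OD. Triplicate on different days, values averaged.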

Candida albicans [18] = experiment: Antimicrobial activity against azole-resistant Candida albicans isolate CA10 assessed as growth at 0.125 ug/ml cotreated with 0.125 ug/ml calcineurin signaling inhibitor Tacrolimus after 48 hrs by microdilution checkboard technique relative to control; set-up: scale not given: the % may be the effect or the level left; how it was run: as §2
Candida albicans [19] = experiment: Antimicrobial activity against azole-resistant Candida albicans isolate CA10 assessed as growth at 0.125 ug/ml after 48 hrs by microdilution checkerboard technique relative to control; how it was run: as §2
Candida albicans [20] = experiment: Antimicrobial activity against azole-resistant Candida albicans isolate CA10 assessed as growth at 0.25 ug/ml after 48 hrs by microdilution checkerboard technique relative to control; how it was run: as §4
Candida albicans [21] = experiment: Antimicrobial activity against azole-resistant Candida albicans isolate CA10 assessed as growth at 0.25 ug/ml cotreated with 0.063 ug/ml calcineurin signaling inhibitor Tacrolimus after 48 hrs by microdilution checkboard technique relative to control; set-up: scale not given: the % may be the effect or the level left; how it was run: as §4

Structure (SMILES): OC(Cn1cncn1)(Cn1cncn1)c1ccc(F)cc1F [FLUCONAZOLE]
- Activity (Candida albicans [1]): 0%
- Activity (Candida albicans [2]): 38%
- Activity (Candida albicans [3]): 56%
- Activity (Candida albicans [4]): 53%
- Activity (Candida albicans [5]): 38%
- Activity (Candida albicans [6]): 18%
- Activity (Candida albicans [7]): 24%
- MIC (Candida albicans [8]): 0.25 µg/mL
- Activity (Candida albicans [9]): 3%
- Activity (Candida albicans [10]): 0%
- Activity (Candida albicans [11]): 1.51
- Activity (Candida albicans [12]): 46%
- Activity (Candida albicans [13]): 29%
- MIC (Candida albicans [14]): 0.25 µg/mL
- MIC (Candida albicans [15]): 128 µg/mL (≈ 418 µM)
- Activity (Candida albicans [16]): 97%
- Activity (Candida albicans [17]): 13%
- Activity (Candida albicans [18]): 25%
- Activity (Candida albicans [19]): 75%
- Activity (Candida albicans [20]): 63%
- Activity (Candida albicans [21]): 11%
